By Ki is commonly meant a dissociation constant, usually derived from enzyme kinetics or from competition with a known ligand.

The results in this text go back to article PMC4303589 (Molecular and cellular biochemistry, 2014).

The test deals with T1, SvAS (fused anthranilate synthase, SvTrpEG) (Streptomyces venezuelae, UniProt O30589).
T1 sequence (O30589 1-623): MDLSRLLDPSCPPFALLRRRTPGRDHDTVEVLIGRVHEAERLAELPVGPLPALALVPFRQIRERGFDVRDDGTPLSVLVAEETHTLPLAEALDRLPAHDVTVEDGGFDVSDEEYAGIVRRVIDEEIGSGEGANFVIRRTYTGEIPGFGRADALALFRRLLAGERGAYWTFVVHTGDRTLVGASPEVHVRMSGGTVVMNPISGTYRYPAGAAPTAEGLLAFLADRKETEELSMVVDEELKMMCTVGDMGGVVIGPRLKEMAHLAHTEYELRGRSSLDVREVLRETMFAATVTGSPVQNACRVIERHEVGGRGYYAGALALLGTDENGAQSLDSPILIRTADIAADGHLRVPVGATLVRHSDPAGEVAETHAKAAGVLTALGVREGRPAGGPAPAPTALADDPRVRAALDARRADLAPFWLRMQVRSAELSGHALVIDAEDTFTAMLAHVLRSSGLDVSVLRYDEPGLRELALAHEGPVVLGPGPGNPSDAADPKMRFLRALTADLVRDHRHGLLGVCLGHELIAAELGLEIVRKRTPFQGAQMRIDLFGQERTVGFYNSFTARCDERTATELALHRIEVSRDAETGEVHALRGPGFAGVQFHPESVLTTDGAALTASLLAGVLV
In kind it is biochemical. The method, boiled down: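 His-tagged SvAS expressed in E. coli BL21(DE3)pLysS and purified on Ni-NTA. Assays at 30°C in 50 mM Tricine pH 7.5 with 12.5 mM MgCl2, 10 μg enzyme, 20 mM glutamine (saturating), 0.39–100 μM chorismate, and 2.5, 5, 10 or 20 μM test compound. Anthranilate fluorescence (ex 315/em 395 nm) converted via standard curve. Lineweaver-Burk plot assigned inhibition type; Ki from fit to that equation.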

In turn, `N[C@@H](Cc1c[nH]c2ccccc12)C(=O)O` [tryptophan] came in with a Ki of 11.1 ± 0.1 µM.
